Shown are actives, neighbours in structure and some others; about 4% of the full set was active somewhere.
Mdm2 ligase inh: inhibitors of human Mdm2 E3 ubiquitin ligase. Q00987. cell-based MDM2 ubiquitination luciferase reporter, 2 h; 0 = plate control, 100 = twice control, blank-subtracted. signal enhancement, % at 5 µM. AID 1230. hit rate 0.11% among 210,000;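 active = signal enhancement of 30% or more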;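 note: luminescence tracks abundance of the self-degrading MDM2-luciferase fusion protein; higher signal means inhibition of MDM2 E3 ligase activity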
Target sequence (Q00987 whole entry, looked up, the tested form may be a part): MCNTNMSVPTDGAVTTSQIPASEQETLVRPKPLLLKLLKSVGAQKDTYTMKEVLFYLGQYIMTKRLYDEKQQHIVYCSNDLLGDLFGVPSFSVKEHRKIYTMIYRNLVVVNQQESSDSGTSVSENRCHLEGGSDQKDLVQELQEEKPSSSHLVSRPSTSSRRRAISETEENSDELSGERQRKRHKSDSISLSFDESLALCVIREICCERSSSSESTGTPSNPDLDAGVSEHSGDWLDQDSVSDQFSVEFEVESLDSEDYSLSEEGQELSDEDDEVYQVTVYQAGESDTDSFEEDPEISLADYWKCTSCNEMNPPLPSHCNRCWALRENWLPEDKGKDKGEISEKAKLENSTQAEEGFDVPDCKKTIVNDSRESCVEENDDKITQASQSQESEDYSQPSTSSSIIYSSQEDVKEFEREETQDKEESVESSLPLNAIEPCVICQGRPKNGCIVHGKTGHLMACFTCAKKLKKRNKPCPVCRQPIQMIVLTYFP
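Material: stable MDM2–luciferase fusion reporter cells / Quantity: 2000 cells/well / Dosing: single 5 µM compound dose, 0.2% final DMSO / Buffer or medium: DMEM / Schedule: 4 h cell settling then 2 h compound exposure, 37 °C / Detection: luminescence with SteadyLite reagent, 15 min at room temperature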
RAM inhibit: inhibitors of the yeast RAM network; S. cerevisiae dse1pr::URA3 reporter, 5-FOA growth OD615, 2 d; analog-sensitive cbk1-as2 kinase mutant strain; inhibition, % at 50 µM; hit rate 1.8% among 190,000; AID 868;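 active = inhibition above a set limit, 3 SD over mean compound inhibition, cut at about 8.4% in these data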;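 note: 0% = DMSO-only wells with no growth and 100% = 10 µM 1-NA-PP1 full growth; inhibition rescues growth on 5-FOA so higher OD means more RAM inhibition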
Yeast life ext: extends the lifespan of yeast | hit rate 0.68% among 130,000 | AID 775 | inhibition of the nicotinamide effect, % at 10 µM | S. cerevisiae growth with nicotinamide, OD615; deaD strain in restrictive glucose medium;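 active = inhibition above a set limit, placed 3 SD over the median of all compounds, cut at about 26% in these data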;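 note: 0% = nicotinamide-treated wells and 100% = cells grown without nicotinamide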
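Assay system: engineered S. cerevisiae DeaD replicative-lifespan strain, galactose-grown log-phase cells; medium: restrictive CSMM-D dextrose medium; also added: nicotinamide, 1.5 mM, co-present with compound; schedule: 48 h compound exposure at 30 °C, humidified; detection: absorbance at 615 nm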
Yeast growth inh: chemicals that inhibit yeast BB579 growth in restrictive medium (lifespan-shortening candidates); inhibition, % at 10 µM; AID 804; S. cerevisiae BB579 growth, OD615, 48 h; hit rate 0.51% among 140,000;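 active = inhibition above a set limit, 3 SD over the mean compound inhibition, cut at about 44% in these data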
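Material: Saccharomyces cerevisiae DeaD strain BB579, replicative lifespan model yeast; buffer or medium: CSMM-D restrictive synthetic medium containing dextrose (glucose); compound: 10 µM single dose, DMSO 0.25%; timing: 48 h compound exposure at 30 °C after 4 h preincubation; signal: turbidity as optical density at 615 nm; benchmarks: positive control amphotericin B 10 µg/mL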
INS promoter inh: TRM-6 insulin promoter activity inhibition; TRM-6 cells, insulin promoter-eGFP reporter, imaging; reporter expression induced with tamoxifen; inhibition, % at 2 µM; hit rate 0.9% among 130,000; AID 1273;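 active = inhibition above the mean plus 3 SD, with well images judged a real hit on visual review, cut at about 60% in these data, passing the limit was not always enough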
Measles CPE: protection of cells from measles virus; Measles virus-infected cells, CPE protection, absorbance; protection (pct of control), % at 4 µM; hit rate 1.5% among 140,000; in the data active = protection mostly above about 24%, no sharp cut-off; inactive = mostly below about 26%
An asterisk follows results filed as active; . = no result shown.

SMILES	Mdm2 ligase inh	RAM inhibit	Yeast life ext	Yeast growth inh	INS promoter inh	Measles CPE
COc1ccccc1Oc1nc2c(c(=O)n(Cc3ccccc3F)c(=O)n2C)n1C	-11	10*	-10	-64	-24	9
Cc1ccc(N2C(=N)/C(=C3/Nc4ccccc4S3)C(c3ccccc3)C2=O)cc1 (stereo not given)	-4	5	4	-30	.	14
COc1ccccc1-c1nnc(Sc2nc([N+](=O)[O-])nn2C)o1	2	-1	-7	-20	.	12
Cc1cc(OCC(=O)O/N=C(\N)c2ccccc2)ccc1Br	3	4	-4	-16	-25	5
O=C(O)c1ccccc1C(=O)Nc1ccc(S(=O)(=O)NC2CCCCC2)cc1	-5	1	3	-46	33	3
CN(C)c1ccc(-n2cccc2/C=C/[N+](=O)[O-])cc1	25	5	.	.	23	.
O=C(Cc1nc2ccccc2[nH]c1=O)c1ccccc1	-17	1	.	.	.	.
Cc1nnc(SCC(=O)Nc2ccc3c(c2)OCO3)o1	-14	-1	-4	-60	-23	17
NC(=O)c1cccc(C(N)=O)n1	15	-2	.	.	.	.
COc1ccc(CN2C(=O)N(c3ccc(OC)cc3)C(=O)C2CC(=O)Nc2ccccc2)cc1 (stereo not given)	-2	9.5*	.	.	.	.
O=C(Oc1ccc(N(Cc2cccs2)C2=NS(=O)(=O)c3ccccc32)cc1)c1ccccc1F	-7	4	-2	-65	7	28*
CC(C)N1C/C(=C/c2cccnc2)C(=O)/C(=C/c2cccnc2)C1	-7	2	41*	-56	-58	6
CCO/N=C(\C)c1c(O)c2ccccc2n(C)c1=O	1	1	-5	-49	-4	2
O=C1c2cccc3cccc(c23)C(=O)N1c1cccnc1	-3	-1	-31	49*	.	2
CC(C)C(C(=O)Nc1sc2c(c1C#N)CCCCC2)N1C(=O)c2ccccc2C1=O (stereo not given)	-17	7	-13	-53	17	56*
Cc1ccc(NC(=O)N2CCC(=O)N2)cc1	-10	0	-1	-21	-39	44
N=C1C(c2nc3ccccc3[nH]2)=C(O)CN1c1ccccc1	41*	0	-11	-57	0	5
O=C(Nc1ccc2oc(-c3ccccc3)nc2c1)c1cccnc1	-2	-1	-15	-19	-64	59*
CCCN1Cc2cccc(C(=O)NC3CCCC3)c2C1=O	-7	0	-13	-6	94*	11
O=S(=O)(Nc1ncccn1)c1ccc(NC(=S)NCc2cccnc2)cc1	-1	2	.	.	.	.
Cc1ccc(C2OC34CCCCCC3C(C#N)(C(=N)O4)C2(C#N)C#N)cc1 (stereo not given)	.	1	-2	5	-40	52*
COc1ccc(/C=C2/C(=O)N(c3nc4ccccc4s3)N=C2CSc2ccc(Cl)cc2)cc1	.	6	7	-18	7	21
CSc1nc(N)nc(SCCS(=O)(=O)c2ccc(Cl)cc2)c1C#N	2	7	-3	-31	19	78*
Cc1ccc(C(NC(=O)C(C)C)c2cc([N+](=O)[O-])c3cccnc3c2O)cc1 (stereo not given)	-6	2	-3	86*	-127	3
CN1CCN(C(=S)NC(=O)c2ccc(S(=O)(=O)N3CCOCC3)cc2)CC1	-28	0	.	.	.	.
SMILES	Mdm2 ligase inh	RAM inhibit	Yeast life ext	Yeast growth inh	INS promoter inh	Measles CPE
COc1ccc2nc(Nc3nc(CSc4ccc(C)cc4)cc(=O)[nH]3)nc(C)c2c1	-12	11*	.	.	.	.
CNC(=O)C1CC(=O)N(Cc2ccc3c(c2)OCO3)C(=Nc2ccc(OC)cc2)S1 (stereo not given)	-8	8	-14	-73	.	.
O=c1nc(/C=C/c2cc([N+](=O)[O-])ccc2Cl)cc(C(F)(F)F)[nH]1	-16	1	-9	-26	33	55*
COc1ccc(-c2cn(-c3ccc(C)cc3C)c(=O)[nH]2)cc1OC	-23	0	.	.	-36	.
O=c1oc2ccccc2cc1-c1cn2ccccc2n1	-78	1	.	.	.	.
COc1cc(OC)c2c(OC)cccc2n1	-9	2	-6	-2	-10	92*
CCN(CC)C(=O)CSc1ccccc1N	-11	2	-20	-35	25	10
CCN(CC)S(=O)(=O)c1cccc(NC(=O)COC(=O)C2COc3ccccc3O2)c1 (stereo not given)	19	0	8	-35	27	2
COC(=O)c1ccc(COC(=O)CCc2nc(-c3ccccc3)c(-c3ccccc3)o2)cc1	-13	11*	-12	-37	20	20
Cc1cccc(C)c1NC1=NCCCCC1	-5	1	.	.	.	.
COc1ccc(-n2c(COc3ccc(Cl)cc3)nnc2SCc2ccc(C#N)cc2)cc1	-5	8	9	-2	-6	24
O=C(Oc1csc(=S)n1C(=O)c1ccccc1)c1ccccc1	-17	0	1	49*	43	1
Cc1ccc(CCc2nnc(SCC(=O)Nc3cc(Cl)ccc3Cl)n2-c2ccccc2)o1	3	9.7*	2	-26	-10	7
COc1nccnc1NS(=O)(=O)c1ccc(N=Cc2c(C)[nH]n(-c3ccccc3)c2=O)cc1	-4	5	2	-43	14	16
O=C(Nc1ccc(Cl)c(Cl)c1)c1cccc(S(=O)(=O)NCc2cccnc2)c1	-14	-1	-8	-34	.	3
CCC(CO)n1cnnc1-c1ccncc1 (stereo not given)	-5	1	-11	-34	7	30
Cc1cccc(Cn2ncc(Cl)c(Cl)c2=O)c1	-15	3	-19	49*	.	17
Clc1ccc(CSc2nnnn2-c2ccc3c(c2)OCO3)c(Cl)c1	-26	8	-15	-41	-50	15
Cc1cccc(CSc2nnnn2-c2ccccc2)c1	-21	1	-7	1	25	69*
COc1ccc(C(=O)c2cc(C(C)=O)c(Nc3ccccc3)s2)cc1	-5	9.1*	-4	-45	-4	5
CSc1ccc(S(=O)(=O)NCc2ccccc2Cl)cc1	-8	1	3	-36	-41	4
O=C(OCC#CCSc1nc2ccccc2o1)c1ccco1	-6	1	-11	8	-42	7
Cc1ccccc1-n1c(SCC(=O)c2cc(C)n(C)c2C)nnc1-c1ccncc1	-21	1	-7	-40	-3	3
O=C(O)c1ccc(S(=O)(=O)N(Cc2cccs2)CC2CCCO2)cc1 (stereo not given)	-21	.	.	.	.	.
Cn1c(=O)c2c(nc(SCc3nn[nH]n3)n2Cc2ccccc2F)n(C)c1=O	-1	10*	-6	-21	50	5

High-throughput results: PubChem BioAssay, several laboratories
